The source made the active and inactive calls.
Legend:
Type in all cases: functional, organism-based
Conditions in all cases: dose 1-10 µM
Influenza B virus [1] = experiment: Antiviral activity against oseltamivir resistant Influenza B virus B/2791/18 (Victoria) infected in MDCK cells assessed as reduction in plaque number at 1 to 10 uM pre-infected with cell for 1 hrs followed by compound addition and measured after 72 hrs by plaque reduction assay
Procedure, shortened: (§1)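 Confluent MDCK monolayers were inoculated at 37 °C for 1 h with virus suspension, either alone or with serial half-log sample dilutions (1, 3.16, 10), in duplicate. The inoculum was aspirated and replaced with serum-free test medium containing 2 µg/mL trypsin, 0.4% agar and the same sample concentrations. Plaques were counted and IC50 was derived by a four-parameter logistic fit (n = 3).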

Influenza A virus [2] = experiment: Antiviral activity against oseltamivir resistant Influenza A virus A/1690/19 (H1N1) infected in MDCK cells assessed as reduction in plaque number at 1 to 10 uM pre-infected with cell for 1 hrs followed by compound addition and measured after 72 hrs by plaque reduction assay; procedure, shortened: as §1
Influenza A virus [3] = experiment: Antiviral activity against oseltamivir resistant Influenza A virus A/1519/19 (H1N1) infected in MDCK cells assessed as reduction in plaque number at 1 to 10 uM pre-infected with cell for 1 hrs followed by compound addition and measured after 72 hrs by plaque reduction assay; procedure, shortened: as §1
Influenza A virus [4] = experiment: Antiviral activity against oseltamivir resistant Influenza A virus A/2588/19 (H3N2) infected in MDCK cells assessed as reduction in plaque number at 1 to 10 uM pre-infected with cell for 1 hrs followed by compound addition and measured after 72 hrs by plaque reduction assay; procedure, shortened: as §1
Influenza B virus [5] = experiment: Antiviral activity against oseltamivir resistant Influenza B virus B/3449/18 (Yamagata) infected in MDCK cells assessed as reduction in plaque number at 1 to 10 uM pre-infected with cell for 1 hrs followed by compound addition and measured after 72 hrs by plaque reduction assay; procedure, shortened: as §1

Measured: Activity

CC(C)=CCCC1=C[C@H](c2c(O)cc3c(c2O)C(=O)C[C@@H](c2ccc(O)cc2O)O3)[C@@H](C(=O)c2ccc(O)cc2O)[C@H](c2ccc(O)cc2O)C1
active: all assays above

CC(C)=CC[C@]12Oc3cc(O)c([C@H]4C=C(C)C[C@H](c5ccc(O)cc5O)[C@H]4C(=O)c4ccc(O)cc4O)c(O)c3C(=O)[C@@]1(O)Oc1cc(O)ccc12 [SANGGENON C]
active: all assays above
